In experiment [1] the target is T1, pUL15C (Human herpesvirus 1, UniProt P04295). The experiment can be described thus: Dual-probe fluorescence assay of pUL15C nuclease activity. The class given is biochemical.
In experiment [2] the target is T1, pUL15C. Put plainly: Differential scanning fluorimetry. The class given is binding. To be noted: wild-type pUL15C, DSF. The gist of the method: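 Binding read by thermal shift: test compound added from a 1 mM DMSO stock to 1.6 µM pUL15C in 20 mM HEPES (pH 7.5), 10 mM MgCl₂, 100 mM NaCl and SYPRO Orange (1:2000). Heated 30 to 80 °C in 0.2 °C steps. Fluorescence was read at ex 483 / em 568 nm, ΔTm was derived from melt curves, and runs were in duplicate.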
A general note: In DSF a fluorescence change marks the thermal transition of the protein.

For experiment [3], the target named is T1, pUL15C. Put plainly: Michaelis-Menten kinetic analysis with the dual-probe fluorescence assay. The class given is biochemical, herpes simplex virus.
The target in experiment [4] is T1, pUL15C. The experiment can be described thus: Yonetani-Theorell analysis of pUL15C nuclease inhibition. To be noted: compound 21 0-0.4 μM, raltegravir 0-2.0 μM, substrate 250 nM. The class given is biochemical.
Experiment [5] deals with HSV-2. The following applies: at noncytotoxic concentrations; cited from earlier work.
Experiment [6] concerns the target DNase I (Bos taurus, UniProt P00639). Put plainly: DNase I cleavage of substrate 21D/33D. The class given is biochemical. To be noted: 1 mM Mn2+, 20 μM compound.
Experiment [7] deals with HSV-1. To be noted: at noncytotoxic concentrations; cited from earlier work.
Experiment [8] has as its target Lys700Ala pUL15C (Human herpesvirus 1, UniProt P04295, K700A). Put plainly: Differential scanning fluorimetry. It counts as binding, herpes simplex virus. To be noted: DSF, 20 μM β-thujaplicinol.
In experiment [9] the target is T1, pUL15C. The experiment can be described thus: pUL15C nuclease activity on supercoiled plasmid, agarose gel electrophoresis. It counts as biochemical, herpes simplex virus.

This is an account of results in article PMC4819167 (Biochemistry, 2016).

Chain of DNase I (P00639 23-282): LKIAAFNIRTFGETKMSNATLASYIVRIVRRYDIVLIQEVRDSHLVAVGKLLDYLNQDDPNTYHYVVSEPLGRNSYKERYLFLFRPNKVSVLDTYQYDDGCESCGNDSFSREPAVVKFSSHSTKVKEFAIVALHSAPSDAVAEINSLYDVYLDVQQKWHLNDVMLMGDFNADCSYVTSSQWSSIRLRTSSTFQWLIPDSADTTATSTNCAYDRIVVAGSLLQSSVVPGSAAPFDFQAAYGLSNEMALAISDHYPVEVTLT

As usually defined, the IC50 is the concentration that inhibits the measured activity by half. As to `CCN1C[C@H](C)n2c(c(O)c3c(=O)n(Cc4ccc(F)c(Cl)c4)nc(C(=O)NC)c32)C1=O` [MK2048], in experiment [1] (read-out: IC50, pUL15C nuclease activity, dual-probe fluorescence assay, 0.3 μM pUL15C, 250 nM DNA duplex, 1 mM MnCl2, 37 °C, triplicate), the IC50 is over 10000 nM. In experiment [2], the “decrease of the Tm of pUL15C (destabilizing effect)” value is about 0.5 °C.

`C[C@@H]1CCO[C@H]2Cn3cc(C(=O)NCc4ccc(F)cc4F)c(=O)c(O)c3C(=O)N12` [dolutegravir] gave an IC50 in experiment [1] of 1100 ± 90 nM.

Take `COc1cc2c(cc1Cc1cccc(Cl)c1F)c(=O)c(C(=O)O)cn2[C@H](CO)C(C)C` [elvitegravir]: the IC50 in experiment [1] is over 10000 nM. The “decrease of the Tm of pUL15C (destabilizing effect)” value in experiment [2] is about 0.5 °C.

In general, Ki refers to the dissociation constant of the complex between target and ligand, obtained from inhibition or displacement. High values mean a looser hold on the target, low ones a stronger hold on the target. `Cc1nnc(C(=O)NC(C)(C)c2nc(C(=O)NCc3ccc(F)cc3)c(O)c(=O)n2C)o1` [raltegravir] showed an IC50 in experiment [1] of 390 ± 50 nM. Also, the inhibitory constant (Ki) in [3] was determined as 1000 ± 100 nM. In addition, in experiment [3] (Lineweaver-Burke plot), the “mode of pUL15C inhibition” value is given as “noncompetitively inhibits”. In addition, the “binding-site overlap of compound 21 and raltegravir (Yonetani-Theorell plot)” value in [4] was “mutually exclusive”.

As to `CC(C)c1ccc(O)c(=O)c(O)c1` [β-thujaplicinol], the “replication of wild-type and ACV-resistant HSV-2” value in [5] is “suppress replication”. Besides, the “inhibition of DNase I cleavage of substrate 21D/33D” value in experiment [6] is reported as “insensitive to inhibition”. In addition, the “replication of wild-type and ACV-resistant HSV-1” value in experiment [7] is “suppress replication”. For the same compound, the “increase of Tm of the Lys700Ala mutant” value in experiment [8] is 4.30 °C. In experiment [9], this compound registered an IC50 of 2000 nM.

With manicol, in experiment [5], the “replication of wild-type and ACV-resistant HSV-2” value is “suppress replication”. Moreover, the “replication of wild-type and ACV-resistant HSV-1” value in experiment [7] was “suppress replication”.
